Measurements published in ChEMBL document CHEMBL2163282, “Discovery and characterization of AZD9272 and AZD6538-Two novel mGluR5 negative allosteric modulators selected for clinical development” (Bioorg Med Chem Lett, 2012).
In brackets after ≈: the same amount, converted by molar mass. Activity calls are given as the source filed them. The rule behind the calls is not given here.

Experiments:
[1] = molecular target: T1, Metabotropic glutamate receptor 5 (Homo sapiens, UniProt P41594); assay: Noncompetitive inhibition of human mGluR5 expressed in HEK cells assessed as inhibition of DHPG-induced intracellular Ca2+ level at 10 to 300 nM after 30 mins by FLIPR assay; type: functional, cell-based; settings: HEK293
Summary of the method: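 Human mGluR5-GHEK cells on FLIPR: DHPG concentration–response curves run at increasing modulator concentrations, intracellular Ca2+ read-out; shifts in DHPG potency and maximal response evaluated for non-competitive interaction.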

[2] = Equilibrium solubility of the compound […]; type: physicochemical
Summary of the method: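 Solubility was measured by a dried-DMSO rapid-throughput method.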

[3] = molecular target: Metabotropic glutamate receptor 5 (Rattus norvegicus) (UniProt P31424); assay: Negative allosteric modulation of rat recombinant mGluR5 expressed in HEK293 cells expressing GLAST assessed as inhibition of ATP-induced intracellular Ca2+ level at 10 uM after 30 mins by FLIPR assay; type: functional, cell-based
Sequence of Metabotropic glutamate receptor 5 (Rattus norvegicus) (P31424 21-1203 limits assumed): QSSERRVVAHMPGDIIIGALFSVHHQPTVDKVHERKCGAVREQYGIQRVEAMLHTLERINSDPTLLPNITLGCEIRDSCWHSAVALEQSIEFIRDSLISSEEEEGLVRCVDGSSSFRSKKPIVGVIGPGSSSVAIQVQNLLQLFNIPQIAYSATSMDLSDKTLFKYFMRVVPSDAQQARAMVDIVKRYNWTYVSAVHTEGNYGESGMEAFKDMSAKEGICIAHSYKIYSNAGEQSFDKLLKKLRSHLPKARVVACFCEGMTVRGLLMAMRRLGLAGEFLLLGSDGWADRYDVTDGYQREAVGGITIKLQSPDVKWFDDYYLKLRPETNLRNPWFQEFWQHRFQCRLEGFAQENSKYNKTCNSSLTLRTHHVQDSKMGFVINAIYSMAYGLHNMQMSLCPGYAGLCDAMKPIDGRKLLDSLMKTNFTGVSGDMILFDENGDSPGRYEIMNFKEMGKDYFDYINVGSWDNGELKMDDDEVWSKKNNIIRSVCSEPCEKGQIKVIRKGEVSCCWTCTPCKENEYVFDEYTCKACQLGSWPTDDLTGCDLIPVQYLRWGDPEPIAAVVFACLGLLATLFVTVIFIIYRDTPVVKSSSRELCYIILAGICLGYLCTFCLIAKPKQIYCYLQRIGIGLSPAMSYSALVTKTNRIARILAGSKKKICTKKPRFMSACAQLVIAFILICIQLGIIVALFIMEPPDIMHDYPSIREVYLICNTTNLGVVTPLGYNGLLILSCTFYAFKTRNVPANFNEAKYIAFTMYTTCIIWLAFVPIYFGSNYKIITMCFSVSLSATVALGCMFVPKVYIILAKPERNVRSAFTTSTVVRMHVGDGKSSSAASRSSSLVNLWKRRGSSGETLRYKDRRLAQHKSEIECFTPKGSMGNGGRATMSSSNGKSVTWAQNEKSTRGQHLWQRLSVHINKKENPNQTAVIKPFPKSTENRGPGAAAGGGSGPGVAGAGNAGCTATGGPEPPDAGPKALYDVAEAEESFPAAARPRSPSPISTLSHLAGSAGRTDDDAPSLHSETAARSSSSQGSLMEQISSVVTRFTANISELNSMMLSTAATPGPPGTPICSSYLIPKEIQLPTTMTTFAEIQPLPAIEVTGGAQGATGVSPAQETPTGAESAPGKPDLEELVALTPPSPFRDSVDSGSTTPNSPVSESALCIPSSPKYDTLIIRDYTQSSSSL
Summary of the method: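 FLIPR intracellular Ca2+ readout in background GHEK cells (HEK293 with glutamate/aspartate transporter, lacking mGluR5), stimulated with 10 µM ATP; test compound at 10 µM to check off-target inhibition.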

[4] = molecular target: Metabotropic glutamate receptor 4 (Homo sapiens) (UniProt Q14833); assay: Positive allosteric modulation of mGluR4 assessed as effect on intracellular Ca2+ level up to 30 uM by cell based FLIPR assay; type: functional
Sequence of Metabotropic glutamate receptor 4 (Homo sapiens) (Q14833 whole entry): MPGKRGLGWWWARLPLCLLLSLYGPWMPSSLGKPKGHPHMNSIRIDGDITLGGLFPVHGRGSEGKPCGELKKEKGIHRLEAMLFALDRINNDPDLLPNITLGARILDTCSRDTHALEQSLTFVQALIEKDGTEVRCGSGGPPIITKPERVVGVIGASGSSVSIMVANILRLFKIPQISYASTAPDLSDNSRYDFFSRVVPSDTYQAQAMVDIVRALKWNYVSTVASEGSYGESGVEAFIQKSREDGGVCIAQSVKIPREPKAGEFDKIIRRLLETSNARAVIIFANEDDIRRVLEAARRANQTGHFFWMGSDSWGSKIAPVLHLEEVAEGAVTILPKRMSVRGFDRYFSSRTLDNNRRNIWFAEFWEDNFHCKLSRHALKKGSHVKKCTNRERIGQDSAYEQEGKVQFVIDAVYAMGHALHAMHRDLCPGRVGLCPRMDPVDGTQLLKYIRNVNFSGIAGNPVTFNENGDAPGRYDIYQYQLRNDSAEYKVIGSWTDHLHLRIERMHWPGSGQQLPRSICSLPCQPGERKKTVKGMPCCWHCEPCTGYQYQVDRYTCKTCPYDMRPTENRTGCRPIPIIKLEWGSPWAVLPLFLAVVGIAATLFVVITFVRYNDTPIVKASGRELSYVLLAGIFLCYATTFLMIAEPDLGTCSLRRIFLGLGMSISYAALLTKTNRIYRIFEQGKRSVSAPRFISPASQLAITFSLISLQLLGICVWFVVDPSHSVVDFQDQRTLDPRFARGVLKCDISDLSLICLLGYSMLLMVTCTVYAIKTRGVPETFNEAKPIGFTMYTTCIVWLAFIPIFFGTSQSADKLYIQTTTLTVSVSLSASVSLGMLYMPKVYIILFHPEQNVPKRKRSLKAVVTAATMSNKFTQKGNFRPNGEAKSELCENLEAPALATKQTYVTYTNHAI
Summary of the method: (§1)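 Each of the seven other mGluR subtypes was tested at concentrations up to 30 µM. Agonist, antagonist and positive allosteric modulator modes were each assessed. Read-out was the change in intracellular Ca2+ on FLIPR.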

[5] = molecular target: Metabotropic glutamate receptor 8 (Homo sapiens) (UniProt O00222); assay: Positive allosteric modulation of mGluR8 assessed as effect on intracellular Ca2+ level up to 30 uM by cell based FLIPR assay; type: functional; summary of the method: as §1
Sequence of Metabotropic glutamate receptor 8 (Homo sapiens) (O00222 whole entry): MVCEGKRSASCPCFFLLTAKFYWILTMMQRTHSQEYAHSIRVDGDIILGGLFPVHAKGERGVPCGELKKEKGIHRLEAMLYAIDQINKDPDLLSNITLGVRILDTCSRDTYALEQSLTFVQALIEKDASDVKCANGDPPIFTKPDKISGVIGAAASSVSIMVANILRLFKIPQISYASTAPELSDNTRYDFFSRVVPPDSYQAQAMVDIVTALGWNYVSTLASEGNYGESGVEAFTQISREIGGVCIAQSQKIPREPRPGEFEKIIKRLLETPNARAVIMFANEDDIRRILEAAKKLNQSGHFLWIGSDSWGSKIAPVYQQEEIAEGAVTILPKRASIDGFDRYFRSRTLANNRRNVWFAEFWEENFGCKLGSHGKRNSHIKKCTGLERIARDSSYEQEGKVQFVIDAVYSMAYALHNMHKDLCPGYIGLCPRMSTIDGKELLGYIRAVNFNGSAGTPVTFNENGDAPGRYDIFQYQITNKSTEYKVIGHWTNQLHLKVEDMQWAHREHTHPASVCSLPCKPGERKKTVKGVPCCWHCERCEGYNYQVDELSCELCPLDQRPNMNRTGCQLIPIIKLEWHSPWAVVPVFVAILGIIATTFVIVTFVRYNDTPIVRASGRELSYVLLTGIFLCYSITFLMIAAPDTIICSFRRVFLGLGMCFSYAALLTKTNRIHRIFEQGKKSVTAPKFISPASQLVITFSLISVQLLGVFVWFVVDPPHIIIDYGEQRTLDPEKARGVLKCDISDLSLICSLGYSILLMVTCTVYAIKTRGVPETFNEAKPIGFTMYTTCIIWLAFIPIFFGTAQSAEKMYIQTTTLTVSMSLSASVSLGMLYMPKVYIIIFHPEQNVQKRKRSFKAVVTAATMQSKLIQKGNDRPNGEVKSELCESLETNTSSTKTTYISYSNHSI

[6] = molecular target: Metabotropic glutamate receptor 2 (Homo sapiens) (UniProt Q14416); assay: Antagonist activity at mGluR2 assessed as effect on intracellular Ca2+ level up to 30 uM by cell based FLIPR assay; type: functional; summary of the method: as §1
Sequence of Metabotropic glutamate receptor 2 (Homo sapiens) (Q14416 19-872 limits assumed): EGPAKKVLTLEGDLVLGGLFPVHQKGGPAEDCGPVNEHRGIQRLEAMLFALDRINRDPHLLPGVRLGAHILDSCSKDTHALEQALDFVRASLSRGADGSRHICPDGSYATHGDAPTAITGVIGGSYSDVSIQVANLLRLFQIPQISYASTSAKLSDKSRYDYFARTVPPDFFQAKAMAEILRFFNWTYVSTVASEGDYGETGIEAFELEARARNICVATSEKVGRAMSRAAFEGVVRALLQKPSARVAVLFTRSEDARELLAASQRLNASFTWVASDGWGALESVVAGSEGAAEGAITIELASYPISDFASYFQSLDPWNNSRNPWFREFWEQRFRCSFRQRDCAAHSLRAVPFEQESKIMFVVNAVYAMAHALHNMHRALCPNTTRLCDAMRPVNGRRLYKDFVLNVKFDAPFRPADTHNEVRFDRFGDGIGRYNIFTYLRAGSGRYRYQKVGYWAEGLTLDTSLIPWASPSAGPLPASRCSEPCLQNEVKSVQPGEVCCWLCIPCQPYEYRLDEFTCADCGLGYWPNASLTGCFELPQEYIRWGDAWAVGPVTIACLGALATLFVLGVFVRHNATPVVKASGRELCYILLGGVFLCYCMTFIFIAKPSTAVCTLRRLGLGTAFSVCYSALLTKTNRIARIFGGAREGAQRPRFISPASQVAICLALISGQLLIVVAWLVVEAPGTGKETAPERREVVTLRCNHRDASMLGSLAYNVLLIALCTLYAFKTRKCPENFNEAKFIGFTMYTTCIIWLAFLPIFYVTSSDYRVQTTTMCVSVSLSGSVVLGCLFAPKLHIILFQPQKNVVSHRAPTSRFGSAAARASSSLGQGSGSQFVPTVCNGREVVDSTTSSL

[7] = molecular target: Metabotropic glutamate receptor 3 (Homo sapiens) (UniProt Q14832); assay: Antagonist activity at mGluR3 assessed as effect on intracellular Ca2+ level up to 30 uM by cell based FLIPR assay; type: functional; summary of the method: as §1
[8] = molecular target: Metabotropic glutamate receptor 5 (Rattus norvegicus) (UniProt P31424); assay: (§2) Negative allosteric modulation of rat recombinant mGluR5 expressed in HEK293 cells expressing GLAST assessed as inhibition of DHPG-induced intracellular Ca2+ level after 30 mins by FLIPR assay; type: functional, cell-based
Summary of the method: (§3)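 Human or rat mGluR5 expressed recombinantly in HEK293 cells that constitutively express the glutamate/aspartate transporter (mGluR5-GHEK). Intracellular Ca2+ rise evoked by DHPG was read on FLIPR. Potency was taken from test-compound inhibition of that response. Mean of 3 separate experiments.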

[9] = molecular target: Metabotropic glutamate receptor 5 (Rattus norvegicus, UniProt P31424); assay: as §2; type: functional, cell-based; summary of the method: as §3
[10] = molecular target: Metabotropic glutamate receptor 5 (Rattus norvegicus) (UniProt P31424); assay: Negative allosteric modulation of rat recombinant mGluR5 expressed in HEK293 cells expressing GLAST assessed as inhibition of DHPG-induced intracellular Ca2+ level at 0.001 to 3 uM after 30 mins by FLIPR assay; type: functional, cell-based
[11] = molecular target: Metabotropic glutamate receptor 2 (Homo sapiens) (UniProt Q14416); assay: Positive allosteric modulation of mGluR2 assessed as effect on intracellular Ca2+ level up to 30 uM by cell based FLIPR assay; type: functional; summary of the method: as §1
[12] = molecular target: Metabotropic glutamate receptor 1 (Homo sapiens) (UniProt Q13255); assay: Positive allosteric modulation of mGluR1 assessed as effect on intracellular Ca2+ level up to 30 uM by cell based FLIPR assay; type: functional; summary of the method: as §1
Sequence of Metabotropic glutamate receptor 1 (Homo sapiens) (Q13255 19-1194 limits assumed): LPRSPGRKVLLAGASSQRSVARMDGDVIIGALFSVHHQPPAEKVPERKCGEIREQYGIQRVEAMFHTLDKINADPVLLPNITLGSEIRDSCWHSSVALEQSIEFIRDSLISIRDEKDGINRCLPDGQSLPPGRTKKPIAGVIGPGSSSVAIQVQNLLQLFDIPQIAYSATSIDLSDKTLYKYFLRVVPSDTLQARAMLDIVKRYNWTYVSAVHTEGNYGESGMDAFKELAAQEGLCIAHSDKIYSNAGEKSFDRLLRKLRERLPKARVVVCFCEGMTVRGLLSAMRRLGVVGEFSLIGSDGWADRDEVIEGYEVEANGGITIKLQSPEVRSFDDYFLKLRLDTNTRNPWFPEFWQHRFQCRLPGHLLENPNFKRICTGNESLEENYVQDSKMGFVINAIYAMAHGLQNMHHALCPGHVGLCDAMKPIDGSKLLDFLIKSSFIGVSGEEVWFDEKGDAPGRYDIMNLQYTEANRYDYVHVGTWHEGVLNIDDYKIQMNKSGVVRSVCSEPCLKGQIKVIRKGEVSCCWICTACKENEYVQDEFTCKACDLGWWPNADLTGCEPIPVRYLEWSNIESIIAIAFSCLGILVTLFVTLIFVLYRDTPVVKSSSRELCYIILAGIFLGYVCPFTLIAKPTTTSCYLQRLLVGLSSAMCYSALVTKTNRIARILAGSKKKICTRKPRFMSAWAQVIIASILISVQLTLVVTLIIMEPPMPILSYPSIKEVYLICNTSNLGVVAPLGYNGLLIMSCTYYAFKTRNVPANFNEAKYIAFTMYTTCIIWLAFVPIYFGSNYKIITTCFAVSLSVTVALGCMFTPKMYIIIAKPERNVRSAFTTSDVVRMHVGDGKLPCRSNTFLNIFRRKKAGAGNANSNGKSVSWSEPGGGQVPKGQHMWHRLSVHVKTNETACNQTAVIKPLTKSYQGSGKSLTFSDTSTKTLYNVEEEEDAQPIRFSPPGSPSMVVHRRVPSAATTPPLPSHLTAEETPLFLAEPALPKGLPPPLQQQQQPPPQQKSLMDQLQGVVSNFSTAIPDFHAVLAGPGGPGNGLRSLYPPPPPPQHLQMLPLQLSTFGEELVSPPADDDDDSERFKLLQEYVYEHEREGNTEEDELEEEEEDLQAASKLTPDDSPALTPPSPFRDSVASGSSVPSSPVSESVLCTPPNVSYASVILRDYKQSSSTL

[13] = molecular target: Metabotropic glutamate receptor 4 (Homo sapiens) (UniProt Q14833); assay: Agonist activity at mGluR4 assessed as effect on intracellular Ca2+ level up to 30 uM by cell based FLIPR assay; type: functional; summary of the method: as §1
[14] = molecular target: Metabotropic glutamate receptor 7 (Homo sapiens) (UniProt Q14831); assay: Antagonist activity at mGluR7 assessed as effect on intracellular Ca2+ level up to 30 uM by cell based FLIPR assay; type: functional; summary of the method: as §1
[15] = molecular target: Metabotropic glutamate receptor 8 (Homo sapiens) (UniProt O00222); assay: Antagonist activity at mGluR8 assessed as effect on intracellular Ca2+ level up to 30 uM by cell based FLIPR assay; type: functional; summary of the method: as §1
[16] = molecular target: Metabotropic glutamate receptor 3 (Homo sapiens) (UniProt Q14832); assay: Agonist activity at mGluR3 assessed as effect on intracellular Ca2+ level up to 30 uM by cell based FLIPR assay; type: functional; summary of the method: as §1
[17] = molecular target: Metabotropic glutamate receptor 4 (Homo sapiens) (UniProt Q14833); assay: Antagonist activity at mGluR4 assessed as effect on intracellular Ca2+ level up to 30 uM by cell based FLIPR assay; type: functional; summary of the method: as §1
[18] = molecular target: Metabotropic glutamate receptor 1 (Homo sapiens) (UniProt Q13255); assay: Agonist activity at mGluR1 assessed as effect on intracellular Ca2+ level up to 30 uM by cell based FLIPR assay; type: functional; summary of the method: as §1
[19] = Plasma protein binding in Sprague-Dawley rat after 6 hrs by equilibrium dialysis method; type: ADME, cell-free; settings: read-out: PPB (converted)
[20] = Oral bioavailability in Sprague-Dawley rat at 3 umol/kg; type: ADME, organism-based; settings: in vivo
Summary of the method: (§4)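 Male rats (n = 3) received a single oral dose of 3 µmol/kg. Vehicle was Polyvidon K30 1.7 mg/ml, sodium lauryl sulphate 0.34 mg/ml and glycerin 25.0 mg/ml in water. Plasma levels were measured by liquid–liquid extraction and reversed-phase LC-MS/MS (APCI or ESI).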

[21] = Intrinsic clearance in rat liver microsomes; type: ADME, Microsome; settings: read-out: CLH
Summary of the method: (§5)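 Intrinsic clearance was determined in human or rat microsomes and expressed per min per mg protein.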

[22] = molecular target: T1, Metabotropic glutamate receptor 5; assay: Negative allosteric modulation of human recombinant mGluR5 expressed in HEK293 cells expressing GLAST assessed as inhibition of DHPG-induced intracellular Ca2+ level at 0.001 to 3 uM after 30 mins by FLIPR assay; type: functional, cell-based
[23] = molecular target: Metabotropic glutamate receptor 7 (Homo sapiens) (UniProt Q14831); assay: Positive allosteric modulation of mGluR7 assessed as effect on intracellular Ca2+ level up to 30 uM by cell based FLIPR assay; type: functional; summary of the method: as §1
[24] = Intrinsic clearance in human liver microsomes; type: ADME, Microsome; settings: read-out: CLH; summary of the method: as §5
[25] = molecular target: Metabotropic glutamate receptor 6 (Homo sapiens) (UniProt O15303); assay: Agonist activity at mGluR6 assessed as effect on intracellular Ca2+ level up to 30 uM by cell based FLIPR assay; type: functional; summary of the method: as §1
[26] = Ratio of drug level in brain to plasma of Sprague-Dawley rat at 3 umol/kg, po; type: ADME; settings: read-out: BPR
Summary of the method: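 Rats were given an oral dose of 3 µmol/kg. Total brain exposure was compared with plasma exposure to give a brain-to-plasma ratio.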

[27] = Cmax in Sprague-Dawley rat at 3 umol/kg, po; type: ADME, organism-based; set-up: dose 3 umol/kg, route oral; settings: in vivo; summary of the method: as §4
[28] = molecular target: Metabotropic glutamate receptor 2 (Homo sapiens) (UniProt Q14416); assay: Agonist activity at mGluR2 assessed as effect on intracellular Ca2+ level up to 30 uM by cell based FLIPR assay; type: functional; summary of the method: as §1
[29] = molecular target: Metabotropic glutamate receptor 6 (Homo sapiens) (UniProt O15303); assay: Positive allosteric modulation of mGluR6 assessed as effect on intracellular Ca2+ level up to 30 uM by cell based FLIPR assay; type: functional; summary of the method: as §1
[30] = molecular target: Metabotropic glutamate receptor 6 (Homo sapiens) (UniProt O15303); assay: Antagonist activity at mGluR6 assessed as effect on intracellular Ca2+ level up to 30 uM by cell based FLIPR assay; type: functional; summary of the method: as §1
[31] = molecular target: Metabotropic glutamate receptor 8 (Homo sapiens) (UniProt O00222); assay: Agonist activity at mGluR8 assessed as effect on intracellular Ca2+ level up to 30 uM by cell based FLIPR assay; type: functional; summary of the method: as §1

Row | inhibition [1] | solubility [2] | inhibition [3] | Activity [4] | Activity [5] | inhibition [6] | inhibition [7] | inhibition [8] | IC50 [9] | inhibition [10] | Activity [11] | Activity [12] | Activity [13] | inhibition [14] | inhibition [15] | Activity [16] | inhibition [17] | Activity [18] | fraction unbound at 6 h [19] | bioavailability [20] | SMILES | other results
1 | Active | 4.2 µM (≈ 1.19 µg/mL) | inactive | < 50% | < 50% | < 50% | < 50% | Dose-dependent effect | 2.6 nM | 100% | < 50% | < 50% | < 50% | < 50% | < 50% | < 50% | < 50% | < 50% | 0.2 | 56% | N#Cc1cc(F)cc(-c2nc(-c3ccc(F)cn3)no2)c1 | microsomal CLint [21]: 10 µL/min/mg; inhibition [22]: 100%; Activity [23]: < 50%; microsomal CLint [24]: 13.5 µL/min/mg; Activity [25]: < 50%; Kp [26]: 1; Cmax [27]: 460 nM; Activity [28]: < 50%; Activity [29]: < 50%; inhibition [30]: < 50%; Activity [31]: < 50%
2 | Active | 16.1 µM (≈ 4.69 µg/mL) | inactive | < 50% | < 50% | < 50% | < 50% | Dose-dependent effect | 3.2 nM | 100% | < 50% | < 50% | < 50% | < 50% | < 50% | < 50% | < 50% | < 50% | 0.23 | 46% | N#Cc1ccc(-c2noc(-c3cc(F)cc(C#N)c3)n2)nc1 | microsomal CLint [21]: 6 µL/min/mg; inhibition [22]: 100%; Activity [23]: < 50%; microsomal CLint [24]: 3 µL/min/mg; Activity [25]: < 50%; Kp [26]: 1; Cmax [27]: 500 nM; Activity [28]: < 50%; Activity [29]: < 50%; inhibition [30]: < 50%; Activity [31]: < 50%
